Data set [1] is described as follows: Cytotoxicity against human neutrophils assessed as cell viability by ethidium bromide-fluorescein diacetate test. The data set is classed as cell-based, Neutrophil. Set-up: concentration or dose not given beside the values. As to conditions: read-out: Activity. The gist of the method: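 Neutrophils (2 × 10^6/mL) from healthy donor blood, incubated 2 h at 37 °C in CO2 atmosphere with compounds. Cells then stained with fluorescein diacetate/ethidium bromide in HBSS, 10 min at room temperature. Scored under UV dark-field: green = intact membrane (viable), red nucleus = necrotic; percentage viable cells.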

For data set [2], the system named is Neutrophil. The data set can be described thus: Inhibition of chemotaxis in human neutrophils assessed as inhibition of C5a-induced migration by Boyden chamber assay. The data set is classed as functional, cell-based. The gist of the method: (§1)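 Donor blood neutrophils (dextran sedimentation, Ficoll-Hypaque, hypotonic lysis; >97% pure), preincubated with compound 15 min at room temperature. 4 × 10^5 cells in upper compartment of blind-well chamber, 3 µm cellulose ester filter. Lower compartment: IL-8 10^-9 M, fMLP 10^-8 M or C5a 10^-9 M. Incubation 37 °C, 45 min. Leading-front distance read at ×400, five fields/filter, duplicates. Net migration = stimulated minus spontaneous. IC50 by nonlinear regression, mean of ≥3 experiments.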

Data set [3] concerns Neutrophil. The data set can be described thus: Inhibition of chemotaxis in human neutrophils assessed as inhibition of IL8-induced migration by Boyden chamber assay. The data set is classed as functional, cell-based. The gist of the method:
as §1

For data set [4], the system named is Neutrophil. The data set can be described thus: Inhibition of chemotaxis in human neutrophils assessed as inhibition of fMLP-induced migration by Boyden chamber assay. The data set is classed as functional, cell-based. The method in brief: as §1
Data set [5] has as its target T1, C-X-C chemokine receptor type 2 (Homo sapiens) (UniProt P25025).
T1 sequence (whole entry): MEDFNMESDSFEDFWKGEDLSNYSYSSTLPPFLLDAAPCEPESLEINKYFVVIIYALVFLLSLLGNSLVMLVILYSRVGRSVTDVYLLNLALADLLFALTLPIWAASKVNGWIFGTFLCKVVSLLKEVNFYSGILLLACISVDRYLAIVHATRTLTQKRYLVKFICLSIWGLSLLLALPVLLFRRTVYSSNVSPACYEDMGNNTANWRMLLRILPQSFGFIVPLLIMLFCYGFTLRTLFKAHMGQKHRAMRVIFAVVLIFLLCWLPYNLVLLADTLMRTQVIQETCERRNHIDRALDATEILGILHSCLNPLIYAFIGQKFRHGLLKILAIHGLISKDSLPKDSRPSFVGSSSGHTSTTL
Kind of data set: Binding affinity to CXCR2.

Data set [6] has as its target T2, C-X-C chemokine receptor type 1 (Homo sapiens) (UniProt P25024).
T2 sequence (whole entry): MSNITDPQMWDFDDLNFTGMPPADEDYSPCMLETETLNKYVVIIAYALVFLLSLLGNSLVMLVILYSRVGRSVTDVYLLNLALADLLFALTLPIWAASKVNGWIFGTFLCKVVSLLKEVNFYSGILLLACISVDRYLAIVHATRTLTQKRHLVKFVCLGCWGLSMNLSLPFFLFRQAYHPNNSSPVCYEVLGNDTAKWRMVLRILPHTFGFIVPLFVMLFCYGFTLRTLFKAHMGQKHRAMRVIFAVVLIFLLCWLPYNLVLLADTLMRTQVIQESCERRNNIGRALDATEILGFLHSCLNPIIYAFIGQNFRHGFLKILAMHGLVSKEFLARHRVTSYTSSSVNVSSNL
The data set can be described thus: Binding affinity to CXCR1.

Data set [7] has as its system Mus musculus. Kind of data set: Inhibition of chemotaxis in zymosan-induced peritonitis Swiss mouse model assessed as number of peritoneal granulocytes per cavity at 3 mg/kg, po pretreated 1 hr before zymosan-challenge measured 4 hrs post inducer challenge (Rvb=27.1+/-3.5 million). In kind it is functional.
For data set [8], the system named is Mus musculus. The data set can be described thus: Inhibition of chemotaxis in zymosan-induced peritonitis Swiss mouse model assessed as number of peritoneal cells per cavity at 3 mg/kg, po pretreated 1 hr before zymosan-challenge measured 4 hrs post inducer challenge (Rvb=31.5+/-1.2 million). The data set is classed as functional.
In data set [9] the test system is Mus musculus. The data set can be described thus: Inhibition of chemotaxis in zymosan-induced peritonitis Swiss mouse model assessed as peritoneal protein concentration at 3 mg/kg, po pretreated 1 hr before zymosan-challenge measured 4 hrs post inducer challenge (Rvb=1961+/-160 µg/mL).
Data set [10] concerns Mus musculus. Kind of data set: Inhibition of chemotaxis in zymosan-induced peritonitis Swiss mouse model assessed as peritoneal protein concentration at 50 mg/kg, po pretreated 1 hr before zymosan-challenge measured 4 hrs post inducer challenge (Rvb=1961+/-[…]). The data set is classed as functional.
The test system of data set [11] is Mus musculus. The data set can be described thus: Inhibition of chemotaxis in zymosan-induced peritonitis Swiss mouse model assessed as number of peritoneal cells per cavity at 50 mg/kg, po pretreated 1 hr before zymosan-challenge measured 4 hrs post inducer challenge (Rvb=31.5+/-1.2 million). In kind it is functional.
The subject of data set [12] is Mus musculus. Kind of data set: Inhibition of chemotaxis in zymosan-induced peritonitis Swiss mouse model assessed as number of peritoneal granulocytes per cavity at 50 mg/kg, po pretreated 1 hr before zymosan-challenge measured 4 hrs post inducer challenge (Rvb=27.1+/-3.5 million). In kind it is functional.

Activity calls are given as the source filed them. No cut-off for these calls is given here.

For `CCOC(=O)c1c(NCCN(C)C)n(-c2ccccc2)c(=S)n(-c2ccccc2)c1=O`, in [1], the viability was at least 94%. In addition, the result in data set [2] and in [4] was inactive. In addition, in data set [3], the 50% inhibitory concentration (IC50) was found to be 0.1 nM.
As for `CCOC(=O)c1c(NCCc2ccccn2)n(-c2ccccc2)c(=S)n(-c2ccccc2)c1=O`, the viability in data set [1] is at least 94%. Moreover, in data set [3], the IC50 is 0.49 nM. The outcome in data set [5], in data set [6] and in data set [4] was inactive.
For `COC(=O)c1c(NCC(OC)OC)n(-c2ccccc2)c(=S)n(-c2ccccc2)c1=O`, the viability in [1] is at least 94%. For the same molecule, in data set [3], the IC50 came to 31.2 nM. Besides, the result in data set [4] was inactive.
In the case of `CCOC(=O)c1c(NCCCN(C)C)n(-c2ccccc2)c(=S)n(-c2ccccc2)c1=O`, the viability in data set [1] was at least 94%. In addition, the IC50 in [3] worked out at 3.89 nM. Also, in data set [4], the result was inactive.
As to `CCOC(=O)c1c(NCCN2CCOCC2)n(-c2ccccc2)c(=S)n(-c2ccccc2)c1=O`, in data set [1], the viability was at least 94%. Besides, the 50% inhibitory concentration (IC50) in [3] was determined as 172 nM. Further, the result in data set [4] was inactive.
For `CCOC(=O)c1c(NCCNc2ccccc2)n(-c2ccccc2)c(=S)n(-c2ccccc2)c1=O`, the viability in data set [1] was at least 94%. For the same molecule, in [3], the IC50 amounted to 0.61 nM. In addition, the result in [5], in data set [6] and in data set [4] was inactive.
Turning to `COC(=O)c1c(NCCc2ccc(S(N)(=O)=O)cc2)n(-c2ccccc2)c(=S)n(-c2ccccc2)c1=O`, the viability in data set [1] was at least 94%. Besides, in [3], the concentration for half-maximal inhibition (IC50) came to 10.8 nM. The result in [4] was inactive.
Take `CC(C)OC(=O)c1c(NCCN(C)C)n(-c2ccccc2)c(=S)n(-c2ccccc2)c1=O`: in [1], the viability was at least 94%. The result in [2] and in data set [4] was inactive. In addition, the 50% inhibitory concentration (IC50) in data set [3] came out at 0.18 nM.
Regarding `C[C@@H]1C[C@H]2[C@@H]3CCC4=CC(=O)C=C[C@]4(C)[C@@]3(F)[C@@H](O)C[C@]2(C)[C@@]1(O)C(=O)CO` [DEXAMETHASONE], the figures for the Activity in data set [7], in data set [8] and in data set [9] were 18.5 million, 22 million and 1400 µg/mL, respectively.
With `COC(=O)c1c(NCCc2c[nH]c3ccccc23)n(-c2ccccc2)c(=S)n(-c2ccccc2)c1=O`, the viability in data set [1] is at least 94%. Also, the IC50 in data set [3] stood at 29.6 nM. The outcome in data set [4] was inactive.
Take `CC(=O)c1c(NCCN(C)C)n(-c2ccccc2)c(=S)n(-c2ccccc2)c1=O`: in [1], the viability was at least 94%. Besides, the IC50 in data set [3] is 6.86 nM. The result in data set [4] was inactive.
As for `CC(=O)c1c(N2CCN(C)CC2)n(-c2ccccc2)c(=S)n(-c2ccccc2)c1=O`, in data set [1], the viability is at least 94%. Besides, the half-inhibitory concentration (IC50) in data set [3] stood at 14.8 nM. Also, the outcome in [4] was inactive.
As to `CCOC(=O)c1c(NCCN2CCCCC2)n(-c2ccccc2)c(=S)n(-c2ccccc2)c1=O`, the viability in data set [1] was at least 94%. In data set [3], the IC50 was determined as 85.4 nM. Further, the outcome in data set [4] was inactive.
Turning to `CCOC(=O)c1c(NCCOC)n(-c2ccccc2)c(=S)n(-c2ccccc2)c1=O`, the viability in data set [1] is at least 94%. In addition, in data set [3], the IC50 stood at 1.36 nM. In addition, the outcome in [5], in [6] and in data set [4] was inactive.
As to `CCOC(=O)c1c(NCCN(CC)CC)n(-c2ccccc2)c(=S)n(-c2ccccc2)c1=O`, the viability in data set [1] is at least 94%. In addition, the result in data set [2], in data set [5], in data set [6] and in [4] was inactive. The figures for the Activity in data set [10], in data set [11] and in [12] were 1520 µg/mL, 23.8 million and 17.7 million, respectively. Moreover, the half-inhibitory concentration (IC50) in data set [3] came out at 0.02 nM.
Consider `CCOC(=O)c1c(NCCC2CCCN2C)n(-c2ccccc2)c(=S)n(-c2ccccc2)c1=O` (stereo unspecified), for which the viability in data set [1] was at least 94%. Moreover, the IC50 in data set [3] was determined as 1.61 nM. In addition, the result in data set [5], in data set [6] and in data set [4] was inactive.
With `COC(=O)c1c(NCCN(C)C)n(-c2ccccc2)c(=S)n(-c2ccccc2)c1=O`, the viability in data set [1] was at least 94%. Also, the IC50 in data set [3] amounted to 3.32 nM. Besides, the result in data set [4] was inactive.
On to `CCN(CC)CCNc1c(C(=O)OC(C)C)c(=O)n(-c2ccccc2)c(=S)n1-c1ccccc1`, for which the viability in data set [1] is at least 94%. In addition, the outcome in data set [2] and in data set [4] was inactive. In [3], the 50% inhibitory concentration (IC50) was determined as 0.21 nM.

In general, IC50 refers to the concentration that gives 50% inhibition.

(Values after ChEMBL document CHEMBL1136878, “6-amino-4-oxo-1,3-diphenyl-2-thioxo-1,2,3,4-tetrahydropyrimidine-5-carbonyl derivatives as a new class of potent inhibitors of Interleukin-8-induced neutrophil chemotaxis” (Bioorg Med Chem, 2009).)
